Source: PubChem BioAssay
UBC9 SUMO inh – inhibitors of in vitro SUMOylation cascade, primary screen, biochemical, HTRF, uHTS | 290,000 compounds, 0.36% hits | HTRF SUMOylation assay, SAE1/SAE2 + UBC9 | inhibition, % at 35 µM; in the data active = inhibition above about 50%, passing the limit was not always enough
PREPL inhibitor – PREPL enzyme inhibitors, primary screen, biochemical, fluorescence polarization; Prolyl endopeptidase-like (Homo sapiens), Q4J6C6; recombinant PREPL, fluorescence polarization activity-based probe; inhibition, % at 5.96 µM; 320,000 compounds, 0.68% hits; AID 2751, 2010; in the data active = inhibition above about 43%;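 note: 0% = enzyme with DMSO and 100% = wells lacking enzyme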
UBC13 inh – UBC13 polyubiquitin chain formation inhibitors, primary screen, biochemical, TR-FRET, uHTS; Ubiquitin-conjugating enzyme E2 N (Homo sapiens), P61088; inhibition, % at 20 µM; 330,000 compounds, 0.47% hits; in the data active = inhibition above about 45%, passing the limit was not always enough
Target sequence (P61088 whole entry, looked up): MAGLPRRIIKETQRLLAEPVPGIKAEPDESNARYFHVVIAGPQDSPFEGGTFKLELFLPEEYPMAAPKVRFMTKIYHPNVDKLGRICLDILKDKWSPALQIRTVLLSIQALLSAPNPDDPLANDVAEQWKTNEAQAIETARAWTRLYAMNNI
RBBP9 inh – human RBBP9 inhibitors, primary screen, biochemical, fluorescence polarization, FP-Rh probe, HTS. 220,000 compounds, 0.2% hits. inhibition, % at 7.94 µM. Serine hydrolase RBBP9 (Homo sapiens), O75884. recombinant RBBP9. AID 1515, 2009;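 active = inhibition above the campaign mean of all tested compounds plus 3 SD, cut at about 14% in these data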;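 note: plate controls were DMSO wells with RBBP9 for no effect and wells lacking RBBP9 protein for full effect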
Target sequence (O75884 whole entry, looked up): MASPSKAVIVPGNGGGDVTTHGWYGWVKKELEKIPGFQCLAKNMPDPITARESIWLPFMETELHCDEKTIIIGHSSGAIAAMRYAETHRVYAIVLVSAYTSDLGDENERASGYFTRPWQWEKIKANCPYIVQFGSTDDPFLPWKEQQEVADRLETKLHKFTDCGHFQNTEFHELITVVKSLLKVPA
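System: RBBP9 protein | Quantity: 2.5 µM RBBP9 dispensing solution, before mixing | Reagent: FP-Rh probe, 375 nM dispensing solution | Timing: Enzyme-compound preincubation 30 min, then probe labeling 45 min, 25 °C | Measured by: Fluorescence polarization | Read-out: % inhibition | Replication: One well per compound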
Rin1-Abl PPI inh – inhibitors of Rin1-Abl protein binding, primary screen, biochemical, TR-FRET; 360,000 compounds, 0.4% hits; inhibition, % at 7.35 µM; in the data active = inhibition above about 5%, passing the limit was not always enough
ALR inh – inhibitors of human ALR sulfhydryl oxidase, primary screen, biochemical, H2O2 detection, HRP-luminol luminescence, single point; AID 485317, 2010; FAD-linked sulfhydryl oxidase ALR (Homo sapiens), P55789; 290,000 compounds, 3.8% hits; purified ALR, DTT oxidation; inhibition, % (no concentration beside the values);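 active = mean replicate inhibition above about 79%, with every replicate also reaching it, limit read from the data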
Active calls of the source: *. The list is not random: actives were taken first. Their share in the collection is about 4.3%.

`CC(C)N(C(=O)Nc1ccc2nccnc2c1)C(C)C` gave UBC9 SUMO inh 94*, PREPL inhibitor 20, UBC13 inh -25, RBBP9 inh -4, Rin1-Abl PPI inh -4 and ALR inh 39.
Screening CCN1C(=O)c2cccc3c(S(=O)(=O)Nc4ccc(O)c(C(=O)O)c4)ccc1c23 returned UBC9 SUMO inh 0, PREPL inhibitor 1, UBC13 inh -4, Rin1-Abl PPI inh 1 and ALR inh 98*.
For CN(CC(=O)Nc1ccc(F)c(F)c1F)C(=O)C1CCN(C(=O)Nc2ccccc2)CC1 the results were PREPL inhibitor -6, UBC13 inh 2, Rin1-Abl PPI inh 0 and ALR inh 1.
`CCn1cnc2cc(NCc3nc4ccccc4n3C)ccc21` gave UBC9 SUMO inh 15, PREPL inhibitor 14, UBC13 inh -12, RBBP9 inh -6, Rin1-Abl PPI inh 6 and ALR inh 33.
`COc1ccc(/C=C/C(=O)ONC2=NCCCCC2)cc1OC` gave UBC9 SUMO inh 27, PREPL inhibitor 1, UBC13 inh -4, RBBP9 inh -6, Rin1-Abl PPI inh -4 and ALR inh -9.
O=C1CCc2ccc(NC(=O)C3CC3)cc2N1 was read as UBC9 SUMO inh -4, PREPL inhibitor 3, UBC13 inh -12, RBBP9 inh -4, Rin1-Abl PPI inh 2 and ALR inh 0.
For O=C(COC(=O)c1cn(-c2ccccc2)nc1-c1cccnc1)NC1CC1 the results were UBC9 SUMO inh -5, PREPL inhibitor 1, UBC13 inh 4, RBBP9 inh -5, Rin1-Abl PPI inh 0 and ALR inh -14.
CCn1nc(C)c(CNC(=O)C2CCC(=O)N(CCc3ccc(OC)cc3)C2)c1C (centres undefined) was read as UBC9 SUMO inh -5, PREPL inhibitor -2, UBC13 inh -1, Rin1-Abl PPI inh 0 and ALR inh -7.
For COCC(C)NS(=O)(=O)c1ccc(NC(=O)c2ccccn2)cc1 (centres undefined) the results were UBC9 SUMO inh 34, PREPL inhibitor 3, UBC13 inh 11, RBBP9 inh -2 and Rin1-Abl PPI inh -6.
CC(=O)c1ccc(NC(=O)CCCCCn2nnc3ccccc3c2=O)cc1 was read as UBC9 SUMO inh -4, PREPL inhibitor -5, UBC13 inh 5, Rin1-Abl PPI inh 2 and ALR inh -13.
Oc1[nH]c2ccccc2c1N=NC(=S)N1CCOCC1 was read as UBC9 SUMO inh -62, PREPL inhibitor -4, UBC13 inh 11, RBBP9 inh -3, Rin1-Abl PPI inh -4 and ALR inh 90*.
Screening C[C@@H]1O[C@@H](O[C@H]2[C@H](O)[C@@H](O)[C@H](Oc3c(-c4ccc(O)cc4)oc4cc(O)cc(O)c4c3=O)O[C@@H]2CO)[C@H](O)[C@H](O)[C@H]1O returned PREPL inhibitor 4, UBC13 inh -2, Rin1-Abl PPI inh -1 and ALR inh 13.
O=C(O)c1ccc(-n2cccc2/C=C2/SC(=O)N(CC(=O)N3CCCC3)C2=O)cc1 was read as UBC9 SUMO inh 41, PREPL inhibitor -4, UBC13 inh 1, Rin1-Abl PPI inh 0 and ALR inh 2.
Oc1ccc(Nc2nc(-c3ccccc3)nc3ccccc23)cc1 was read as UBC9 SUMO inh 8, PREPL inhibitor -1, UBC13 inh 6, Rin1-Abl PPI inh 1 and ALR inh 98*.
Screening COc1ccc(/C=C(/C#N)C(=O)Nc2cccc([N+](=O)[O-])c2)cc1C(=O)O returned UBC9 SUMO inh 10, PREPL inhibitor 5, UBC13 inh -8, RBBP9 inh 0, Rin1-Abl PPI inh 5 and ALR inh 97*.
O=C(NC(=S)Nc1ccccc1N1CCOCC1)c1ccco1 was read as UBC9 SUMO inh 5, PREPL inhibitor 3, UBC13 inh 0, RBBP9 inh -3, Rin1-Abl PPI inh -2 and ALR inh 96*.
Screening COc1cc(OC)c(C(=O)OCC(=O)NCCC2=CCCCC2)cc1OC returned PREPL inhibitor 6, UBC13 inh -6 and Rin1-Abl PPI inh -2.
